The values that follow come from paper PMC2196277 (The Journal of Experimental Medicine, 1997).

Assay [1] addresses T1, H2-K^d (Mus musculus, UniProt P01902). In kind it is cell-based, BALB/c.
Assay [2] deals with T1, H2-K^d. To be noted: ref [17], [19], [20]; cited from earlier work.
The target in assay [3] is T2, H2-K^d (L. monocytogenes-infected J774 cells) (Mus musculus, UniProt P01902). The assay is described as follows: CTL epitope quantification. In kind it is cell-based, BALB/c. The following applies: for loss of epitope in BFA-treated cells after tetracycline: BFA added 3 h and TCN 4 h after infection; for time for which intracellularly retained H2-K^d binds new epitopes: BFA-treated, CHX–ANM 4 h after infection, up to; for epitopes per cell after CHX–ANM treatment: CHX and ANM added 4 h after infection. A digest of the protocol: (§1)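 J774 monolayers in antibiotic-free RP10 were infected for 30 min with log-phase L. monocytogenes (OD600 0.1), then kept in 5 μg/ml gentamicin. BFA was added 3 h post-infection, and tetracycline or CHX–ANM at 4 h. Cells were scraped, extracted in 0.1% TFA, homogenised, sonicated, ultracentrifuged and HPLC-fractionated. Fractions were titrated in triplicate on 51Cr-labelled P815 with Kd-restricted CTL clones against synthetic-peptide standards, giving epitopes per infected cell.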
T2 sequence (P01902 22-368): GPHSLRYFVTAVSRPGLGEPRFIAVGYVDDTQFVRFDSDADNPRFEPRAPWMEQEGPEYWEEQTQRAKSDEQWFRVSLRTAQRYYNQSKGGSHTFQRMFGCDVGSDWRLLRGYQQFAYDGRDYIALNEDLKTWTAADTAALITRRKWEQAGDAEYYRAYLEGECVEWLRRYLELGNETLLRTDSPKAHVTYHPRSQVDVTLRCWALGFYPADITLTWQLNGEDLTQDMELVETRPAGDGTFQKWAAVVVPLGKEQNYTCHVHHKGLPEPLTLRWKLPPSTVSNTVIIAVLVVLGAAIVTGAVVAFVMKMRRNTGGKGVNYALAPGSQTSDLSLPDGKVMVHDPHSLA
T2 sequence (P01887 21-119, further chain): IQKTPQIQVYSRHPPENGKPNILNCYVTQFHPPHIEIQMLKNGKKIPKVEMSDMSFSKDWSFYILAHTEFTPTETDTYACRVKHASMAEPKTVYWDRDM

Assay [4] has as its target T2, H2-K^d (L. monocytogenes-infected J774 cells). To be noted: ref [17], cited from earlier work.
Assay [5] has as its target T1, H2-K^d. Format: cell-based, BALB/c. The following applies: infected cells; for half-life of peptide–H2-K^d complexes: normally trafficking H2-K^d (no BFA). In short, it runs like this:
as §1

Assay [6] has as its system CTL responding to epitope. To be noted: murine infection with L. monocytogenes; ref [31]; cited from earlier work.

T1 sequence (P01902 22-368): as the sequence (P01902 22-368) above
T1 sequence (P01887 21-119, further chain): as the sequence (P01887 21-119, further chain) above

With `C[C@H]1CCC/C=C/[C@@H]2C[C@H](O)C[C@H]2[C@H](O)/C=C/C(=O)O1` [BFA, brefeldin A], the “effect of BFA on H2-K^d trafficking / retention” value in assay [1] is listed as “induces intracellular retention of H2-K^d molecules in infected J774 cells”.
With “GYKDGNEYI [LLO 91-99, reference compound]”, the “number of secreted antigen molecules degraded per H2-K^d-associated epitope” value (shortened to “number … per H2-K^d-associated epitope”) in assay [2] is 3–11.
Regarding IYVGNGQMI [p60 449-457], the “epitopes per cell 3 h after tetracycline” value in assay [3] (3 h after tetracycline (20 μg/ml, added 4 h after infection), no BFA) is 1,000 epitopes/cell. Besides, in assay [3] (BFA added 3 h after infection, 6–7 h after infection, no tetracycline), the “increase of epitopes extracted from BFA-treated vs untreated cells” value is recorded as around 60%. For the same compound, in assay [3], the “loss of epitope in BFA-treated cells after tetracycline” value is on record as “very rapid” and the “time for which intracellularly retained H2-K^d binds new epitopes” value was “up to 3 h”. The “epitopes per cell after CHX–ANM treatment” value in assay [3] (no BFA) is “decreases after CHX–ANM treatment”. Also, the “epitopes per cell at tetracycline addition” value in assay [3] (start of drop after tetracycline (20 μg/ml, added 4 h after infection), no BFA) is reported as 9,000 epitopes/cell. In addition, the “generation of epitope relative to p60 217-225” value in assay [4] (L. monocytogenes infected J774 cells) was “earlier and faster than p60 217-225”. Besides, in assay [4] (first few hours of infection, J774), the “amount of epitope extracted relative to p60 217-225” value is listed as around 10 times. Further, in assay [4] (infected cells, continuous antigen production), the “prevalence of epitope throughout cellular infection” value is “greater than either LLO 91-99 or p60 217225 throughout cellular infection”. In assay [5], the “stability of complex with H2-K^d (summary)” value is reported as “forms a more labile complex with H2-K^d” and the “half-life of peptide–H2-K^d complexes” value is around 1 h. In addition, the “half-life of complexes retained intracellularly with brefeldin A” value in assay [5] (+ BFA) was determined as 0.5 h. In assay [2], the “number … per H2-K^d-associated epitope” value is 3–11.
Take KYGVSVQDI [p60 217-225]: the “effect of BFA on amount of epitope extracted” value in assay [3] (BFA added 3 h after infection, no tetracycline) is “not affected by BFA”. For the same compound, in assay [3], the “loss of epitope in BFA-treated cells after tetracycline” value is on record as “decreased only minimally” and the “time for which intracellularly retained H2-K^d binds new epitopes” value is “up to 3 h”. Besides, the “epitopes per cell after CHX–ANM treatment” value in assay [3] (no BFA) was “stops increasing when host cell protein synthesis is inhibited”. In addition, in assay [5], the “stability of complex with H2-K^d (summary)” value is listed as “forms a stable complex with H2-K^d” and the “half-life of peptide–H2-K^d complexes” value is on record as above 6 h. The “number … per H2-K^d-associated epitope” value in assay [2] was 35. Further, the “number of responding CTL relative to p60 449-457” value in assay [6] was 10 times.
